Columns and labels:
Type in all cases: functional
MDA-MB-468 = experiment: Growth inhibition of human MDA-MB-468 cells at 1 nM after 96 hrs by MTT assay; set-up: scale not given: the % may be the effect or the level left
LOX IMVI [1] = experiment: Growth inhibition of human LOXIMVI cells at 1 nM after 96 hrs by MTT assay; set-up: scale not given: the % may be the effect or the level left
SF-295 [2] = experiment: Growth inhibition of human SF295 cells at 1 nM after 96 hrs by MTT assay; set-up: scale not given: the % may be the effect or the level left
NCI-H522 [3] = experiment: Growth inhibition of human NCI-H522 cells at 1 nM after 96 hrs by MTT assay; set-up: scale not given: the % may be the effect or the level left
HL-60(TB) [4] = experiment: Growth inhibition of human HL-60(TB) cells at 1 nM after 96 hrs by MTT assay; set-up: scale not given: the % may be the effect or the level left
UO-31 = experiment: Growth inhibition of human UO31 cells at 10 uM after 96 hrs by MTT assay; set-up: scale not given: the % may be the effect or the level left
OVCAR-3 = experiment: Growth inhibition of human OVCAR-3 cells at 10 uM after 96 hrs by MTT assay; set-up: scale not given: the % may be the effect or the level left
MDA-MB-435 [5] = experiment: Growth inhibition of human MDA-MB-435 cells at 10 uM after 96 hrs by MTT assay; set-up: scale not given: the % may be the effect or the level left
HCC 2998 [6] = experiment: Growth inhibition of human HCC2998 cells at 10 uM after 96 hrs by MTT assay; set-up: scale not given: the % may be the effect or the level left
A549 = experiment: Growth inhibition of human A549 cells at 10 uM after 96 hrs by MTT assay; set-up: scale not given: the % may be the effect or the level left
SR = experiment: Growth inhibition of human SR cells at 10 uM after 96 hrs by MTT assay; set-up: scale not given: the % may be the effect or the level left
HCT-15 [7] = experiment: Growth inhibition of human HCT15 cells after 96 hrs by MTT assay; conditions: HCT-15, 96 h
Method in brief: (§1)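 Run in the NCI 60 human tumour cell line panel as a five-dose assay. GI50 and LC50 were reported for each cell line.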

U-251 = experiment: Growth inhibition of human U251 cells at 10 nM after 96 hrs by MTT assay; set-up: scale not given: the % may be the effect or the level left
SNB-75 = experiment: Growth inhibition of human SNB75 cells at 10 nM after 96 hrs by MTT assay; set-up: scale not given: the % may be the effect or the level left
NCI-H226 = experiment: Growth inhibition of human NCI-H226 cells at 10 nM after 96 hrs by MTT assay; set-up: scale not given: the % may be the effect or the level left
CAKI-1 = experiment: Growth inhibition of human Caki1 cells at 1 nM after 96 hrs by MTT assay; set-up: scale not given: the % may be the effect or the level left
SF-539 = experiment: Growth inhibition of human SF539 cells after 96 hrs by MTT assay; conditions: SF-539, 96 h
Method in brief: (§2)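 Tested in the NCI 60-cell-line panel in five-dose format; GI50 and LC50 values reported for each cell line.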

LOX IMVI [8] = experiment: Growth inhibition of human LOXIMVI cells after 96 hrs by MTT assay; method in brief: as §1
M14 = experiment: Growth inhibition of human M14 cells after 96 hrs by MTT assay; conditions: M14, 96 h; method in brief: as §1
SN12C [9] = experiment: Growth inhibition of human SN12C cells after 96 hrs by MTT assay; method in brief: as §2
TK-10 = experiment: Growth inhibition of human TK10 cells after 96 hrs by MTT assay; conditions: TK-10, 96 h; method in brief: as §2
K562 = experiment: Growth inhibition of human K562 cells at 10 nM after 96 hrs by MTT assay; set-up: scale not given: the % may be the effect or the level left
MOLT-4 = experiment: Growth inhibition of human MOLT4 cells after 96 hrs by MTT assay; conditions: MOLT-4, 96 h; method in brief: as §1
T47D = experiment: Growth inhibition of human T47D cells at 1 uM after 96 hrs by MTT assay; set-up: scale not given: the % may be the effect or the level left
786-0 = experiment: Growth inhibition of human 786-0 cells at 1 uM after 96 hrs by MTT assay; set-up: scale not given: the % may be the effect or the level left
[10] = Growth inhibition of human Hs 578T cells at 100 nM after 96 hrs by MTT assay; set-up: scale not given: the % may be the effect or the level left
MDA-MB-231 = experiment: Growth inhibition of human MDA-MB-231 cells at 100 nM after 96 hrs by MTT assay; set-up: scale not given: the % may be the effect or the level left
SN12C [11] = experiment: Growth inhibition of human SN12C cells at 100 nM after 96 hrs by MTT assay; set-up: scale not given: the % may be the effect or the level left
SK-OV-3 = experiment: Growth inhibition of human SKOV3 cells at 100 nM after 96 hrs by MTT assay; set-up: scale not given: the % may be the effect or the level left
SK-MEL-2 = experiment: Growth inhibition of human SK-MEL-2 cells at 100 nM after 96 hrs by MTT assay; set-up: scale not given: the % may be the effect or the level left
NCI-H460 = experiment: Growth inhibition of human NCI-H460 cells at 100 nM after 96 hrs by MTT assay; set-up: scale not given: the % may be the effect or the level left
HL-60(TB) [12] = experiment: Growth inhibition of human HL-60(TB) cells at 100 nM after 96 hrs by MTT assay; set-up: scale not given: the % may be the effect or the level left
DU-145 = experiment: Growth inhibition of human DU145 cells at 10 nM after 96 hrs by MTT assay; set-up: scale not given: the % may be the effect or the level left
MDA-MB-435 [13] = experiment: Growth inhibition of human MDA-MB-435 cells at 10 nM after 96 hrs by MTT assay; set-up: scale not given: the % may be the effect or the level left
SW-620 [14] = experiment: Growth inhibition of human SW620 cells at 10 nM after 96 hrs by MTT assay; set-up: scale not given: the % may be the effect or the level left
HCC 2998 [15] = experiment: Growth inhibition of human HCC2998 cells at 10 nM after 96 hrs by MTT assay; set-up: scale not given: the % may be the effect or the level left
NCI-H522 [16] = experiment: Growth inhibition of human NCI-H522 cells at 10 nM after 96 hrs by MTT assay; set-up: scale not given: the % may be the effect or the level left
HOP-92 = experiment: Growth inhibition of human HOP92 cells at 10 nM after 96 hrs by MTT assay; set-up: scale not given: the % may be the effect or the level left
SF-295 [17] = experiment: Growth inhibition of human SF295 cells at 1 uM after 96 hrs by MTT assay; set-up: scale not given: the % may be the effect or the level left
SW-620 [18] = experiment: Growth inhibition of human SW620 cells at 1 uM after 96 hrs by MTT assay; set-up: scale not given: the % may be the effect or the level left
HCT-15 [19] = experiment: Growth inhibition of human HCT15 cells at 1 uM after 96 hrs by MTT assay; set-up: scale not given: the % may be the effect or the level left
[20] = read-out: LC50 (the source's name)
[21] = read-out: Log10GI50 (converted)
[22] = read-out: Log10LC50 (converted)

C=C(C)[C@H]1CC=C(C)C2=CO[C@@H](c3ccccc3F)[C@@H]21
Activity (MDA-MB-468): 93% | Activity (LOX IMVI [1]): 97% | Activity (SF-295 [2]): 96% | Activity (NCI-H522 [3]): 82% | Activity (HL-60(TB) [4]): 104% | Activity (UO-31): 78.96% | Activity (OVCAR-3): 115.72% | Activity (MDA-MB-435 [5]): 109.16% | Activity (HCC 2998 [6]): 115.46% | Activity (A549): 71.63% | Activity (SR): 62.58% | GI50 (HCT-15 [7]; read-out: GI50): 4.38 µM | CC50 (HCT-15 [7]; [20]): 51 µM | GI50 (HCT-15 [7]; [21]): 4.37 µM | CC50 (HCT-15 [7]; [22]): 51.3 µM | TGI (HCT-15 [7]; read-out: Log10TGI (converted)): 18.6 µM | TGI (HCT-15 [7]; read-out: TGI): 18.6 µM | Activity (U-251): 94% | Activity (SNB-75): 81% | Activity (NCI-H226): 89% | Activity (CAKI-1): 96% | GI50 (SF-539; read-out: GI50): 6.82 µM | CC50 (SF-539; [20]): 44.8 µM | GI50 (SF-539; [21]): 6.76 µM | CC50 (SF-539; [22]): 44.7 µM | TGI (SF-539; read-out: Log10TGI (converted)): 20 µM | TGI (SF-539; read-out: TGI): 20 µM | GI50 (LOX IMVI [8]; read-out: GI50): 4.3 µM | CC50 (LOX IMVI [8]; [20]): 55.4 µM | GI50 (LOX IMVI [8]; [21]): 4.27 µM | CC50 (LOX IMVI [8]; [22]): 55 µM | TGI (LOX IMVI [8]; read-out: Log10TGI (converted)): 20 µM | TGI (LOX IMVI [8]; read-out: TGI): 19.8 µM | GI50 (M14; read-out: GI50): 6.51 µM | CC50 (M14; [20]): 45.6 µM | GI50 (M14; [21]): 6.46 µM | CC50 (M14; [22]): 45.7 µM | TGI (M14; read-out: Log10TGI (converted)): 20 µM | TGI (M14; read-out: TGI): 20.2 µM | GI50 (SN12C [9]; read-out: GI50): 6.63 µM | CC50 (SN12C [9]; [20]): 45.9 µM | GI50 (SN12C [9]; [21]): 6.61 µM | CC50 (SN12C [9]; [22]): 45.7 µM | TGI (SN12C [9]; read-out: Log10TGI (converted)): 20.4 µM | TGI (SN12C [9]; read-out: TGI): 20.3 µM | GI50 (TK-10; read-out: GI50): 8.93 µM | CC50 (TK-10; [20]): 88.9 µM | GI50 (TK-10; [21]): 8.91 µM | CC50 (TK-10; [22]): 89.1 µM | TGI (TK-10; read-out: Log10TGI (converted)): 28.8 µM | TGI (TK-10; read-out: TGI): 29.1 µM | Activity (K562): 95% | GI50 (MOLT-4; read-out: GI50): 2.12 µM | CC50 (MOLT-4; [20]): 56.2 µM | GI50 (MOLT-4; [21]): 2.14 µM | CC50 (MOLT-4; [22]): 56.2 µM | TGI (MOLT-4; read-out: Log10TGI (converted)): 7.08 µM | TGI (MOLT-4; read-out: TGI): 7.03 µM | Activity (T47D): 2% | Activity (786-0): 48% | Activity [10]: 67% | Activity (MDA-MB-231): 81% | Activity (SN12C [11]): 79% | Activity (SK-OV-3): 98% | Activity (SK-MEL-2): 76% | Activity (NCI-H460): 82% | Activity (HL-60(TB) [12]): 92% | Activity (DU-145): 84% | Activity (MDA-MB-435 [13]): 83% | Activity (SW-620 [14]): 97% | Activity (HCC 2998 [15]): 89% | Activity (NCI-H522 [16]): 77% | Activity (HOP-92): 69% | Activity (SF-295 [17]): 30% | Activity (SW-620 [18]): 23% | Activity (HCT-15 [19]): 31%

Source: ChEMBL document CHEMBL1153726, “Synthesis and anticancer activity of sclerophytin-inspired hydroisobenzofurans” (Bioorg Med Chem Lett, 2009)
